The source of these data is ChEMBL document CHEMBL4049418, “6-OH-Phenanthroquinolizidine Alkaloid and Its Derivatives Exert Potent Anticancer Activity by Delaying S Phase Progression” (J Med Chem, 2017).

Structures are written as SMILES. Calls of active or inactive are those of the source. The rule behind the calls is not given here.

Series [1] can be described thus: Cytotoxicity against Sprague-Dawley rat primary neuronal cells assessed as reduction in cell viability at 300 nM after 24 hrs by MTT assay. To be noted: read-out: INH. The series is classed as cell-based.
Another series concerns L02. As to the kind of experiment: Antiproliferative activity against human LO2 cells assessed as reduction in viability after 72 hrs by SRB assay. The series is classed as cell-based. To be noted: L02, 72 h. The gist of the method: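 Cells seeded and dosed in triplicate for 72 h. Suspension lines (HL-60, K-562, K562/ADR, HL-60/MX2) were read by MTT: 5 mg/mL MTT stock added, 4 h at 37 °C, formazan dissolved in 10% SDS/5% isobutanol/10 mM HCl, A570. Adherent lines were read by SRB: fixed with cold 10% TCA, stained with 0.4% SRB in 1% acetic acid, A540. IC50 from four-parameter logistic fit; mean of ≥3 independent experiments.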
For orientation: Sulforhodamine B stains cellular protein and so reports cell mass.

Series [2] concerns Bel-7402. The experiment in a line: Cell cycle arrest in human Bel7402 cells assessed as accumulation in S-phase at 10 nM after 24 hrs by propidium iodide staining-based flow cytometry (reference value: 27.5 +/- 1%). The series is classed as functional. In short, it runs like this:
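BEL-7402 cells exposed for 24 h, then fixed in 70% ethanol at −20 °C for ≥1 h. Stained with 50 μg/mL propidium iodide plus 10 μg/mL RNase A for 30 min in the dark at room temperature. DNA content read by flow cytometry on ≥1.0 × 10⁴ cells per sample.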
On the technique in general: A flow cytometer gives signals particle by particle.

Series [3] relates to Bel-7402. As to the kind of experiment: Antiproliferative activity against human Bel7402 cells assessed as reduction in cell viability at 0.12 to 10 nM up to 10 days by fluorescence-based cell imaging method. The series is classed as functional. In short, it runs like this:
(§1)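 Live-cell imaging (IncuCyte ZOOM) of BEL-7402 cells seeded at 1.5 × 10⁴ per well in 12-well plates. Cells treated in triplicate with a concentration gradient and imaged continuously for 10 days to build growth curves.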

Series [4] relates to Bel-7402. The experiment in a line: Induction of apoptosis in human Bel7402 cells assessed as late apoptotic cells at 1 nM after 72 hrs by Annexin V/propidium iodide staining based flow cytometric analysis (reference value: 3.6%). Type of series: functional. The gist of the method: (§2)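 BEL-7402 cells (3 × 10⁵ per well, 6-well plates) exposed for 72 h. Harvested, PBS-washed, resuspended in cold binding buffer with annexin V–FITC and PI, and stained 15 min in the dark at room temperature. Early apoptotic, late apoptotic and necrotic fractions quantified by flow cytometry.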

A further series has as its system SMMC-7721. As to the kind of experiment: Cell cycle arrest in human SMMC7721 cells assessed as delay in progression of S-phase to G2-phase at 1 to 10 nM pre-treated with aphidicolin for 16 hrs followed by compound addition measured after 24 hrs by propidium iodide staining-based flow cytometric method. The series is classed as functional. In short, it runs like this: (§3)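 Exponentially growing cells synchronized in early S phase with 0.2 μg/mL aphidicolin for 16 h. Cells released into fresh medium with or without compound for set times. Ethanol-fixed, stained with PI/RNase, and cell cycle distribution read by flow cytometry. Representative of three independent experiments.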

In series [5] the test system is K562/Adr. As to the kind of experiment: Effect on P-gp expression in human K562/ADR cells up to 100 nM after 24 hrs by Western blot analysis. Type of series: functional, cell-based. Background: In western blotting, separated proteins are transferred to a membrane and probed.
Series [6] is described as follows: Selectivity ratio of IC50 for human MRC5 cells to IC50 for human A549 cells. The gist of the method:
(§4)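 SRB assay: A549 (F-12, 10% FBS) and MRC-5/MRC-9 (EMEM, 10% FBS) treated in triplicate 72 h, fixed with ice-cold 10% TCA, stained with 0.4% SRB in 1% acetic acid, absorbance 540 nm; IC₅₀ by four-parameter logistic fit, mean of ≥3 independent experiments.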

Series [7] relates to Bel-7402. As to the kind of experiment: Cell cycle arrest in human Bel7402 cells assessed as delay in progression of S-phase to G2-phase at 1 to 3 nM pre-treated with aphidicolin for 16 hrs followed by compound addition measured after 4 hrs by propidium iodide staining-based flow cytometric method. Type of series: functional. In short, it runs like this:
as §3

The next series has as its system K562. The experiment in a line: Cell cycle arrest in human K562 cells assessed as delay in progression of S-phase to G2-phase at 1 to 10 nM pre-treated with aphidicolin for 16 hrs followed by compound addition measured up to 24 hrs by propidium iodide staining-based flow cytometric method. Type of series: functional.
Series [8] is described as follows: Selectivity ratio of IC50 for human MRC9 cells to IC50 for human A549 cells. The gist of the method:
as §4

The subject of series [9] is K562/Adr. The experiment in a line: Cell cycle arrest in human K562/ADR cells assessed as delay in progression of S-phase to G2-phase at 1 to 10 nM pre-treated with aphidicolin for 16 hrs followed by compound addition measured up to 24 hrs by propidium iodide staining-based flow cytometric method. The series is classed as functional.
For series [10], the system named is Bel-7402. As to the kind of experiment: Inhibition of DNA synthesis in human Bel7402 cells assessed as BrdU incorporation at 10 nM preincubated for 1 hr followed by BrdU addition for 30 mins by FITC/propidium iodide staining based flow cytometry (reference value: 35.5%). The series is classed as functional. Also on record: scale not given: the % may be the effect or the level left. The gist of the method:
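BEL-7402 cells (3 × 10⁵ per well) exposed to compounds 1 h, then labeled with 10 μM BrdU for 30 min; trypsinized, fixed in 70% ethanol at −20 °C ≥1 h, 2 N HCl 20 min, neutralized with 0.1 M borate, stained with anti-BrdU-FITC plus PI 30 min; BrdU-positive cells quantified by flow cytometry; three independent experiments, mean + SD.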

For series [11], the system named is Bel-7402. The experiment in a line: Induction of apoptosis in human Bel7402 cells assessed as early apoptotic cells at 1 nM after 72 hrs by Annexin V/propidium iodide staining based flow cytometric analysis (reference value: 3.66%). Type of series: functional. In short, it runs like this: as §2
Series [12] deals with Bel-7402. As to the kind of experiment: Induction of apoptosis in human Bel7402 cells assessed as early apoptotic cells at 1 uM after 72 hrs by Annexin V/propidium iodide staining based flow cytometric analysis (reference value: 3.66%). Type of series: functional. In short, it runs like this: as §2
Series [13] relates to Bel-7402. As to the kind of experiment: Induction of apoptosis in human Bel7402 cells assessed as viable cells at 1 uM after 72 hrs by Annexin V/propidium iodide staining based flow cytometric analysis (reference value: 92.4%). Type of series: functional. To be noted: Bel-7402, 72 h, read-out: Activity.
Series [14] has as its system Bel-7402. The experiment in a line: Antiproliferative activity against human Bel7402 cells assessed as reduction in cell viability at 0.012 to 1 uM up to 10 days by fluorescence-based cell imaging method. The series is classed as functional. In short, it runs like this: as §1
Series [15] deals with Bel-7402. The experiment in a line: Induction of DNA damage in human Bel7402 cells assessed as increase in gamma-H2AX levels at 0.1 to 10 uM after 1 hr by Western blot analysis. The series is classed as functional, cell-based. In short, it runs like this:
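BEL-7402 cells (1.5 × 10⁵ per well, 12-well plates) exposed to compounds for 1 h. Phospho-Chk1 Ser345, phospho-Chk2 Thr68 and γH2AX detected by Western blot. Camptothecin at 1 μM served as the DNA-damage reference.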

Series [16] concerns Bel-7402. The experiment in a line: Induction of apoptosis in human Bel7402 cells assessed as late apoptotic cells at 1 uM after 72 hrs by Annexin V/propidium iodide staining based flow cytometric analysis (reference value: 3.6%). Type of series: functional. The gist of the method: as §2
Series [17] is described as follows: Growth inhibition of human KB-HU-R cells after 8 days by methylene blue-staining based spectrophotometry. The series is classed as functional. To be noted: 192 h.
For series [18], the system named is Bel-7402. The experiment in a line: Inhibition of colony formation in human Bel7402 cells at 0.01 to 10 uM after 24 hrs by SRB staining-based plate colony formation assay. Type of series: functional, cell-based. In short, it runs like this: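 BEL-7402 cells seeded at 200 per well, treated in triplicate 24 h, washed twice with PBS, then grown 12 days in fresh medium; colonies stained with SRB and those ≥1 mm diameter counted; three independent experiments, mean ± SD.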

Series [19] concerns Bel-7402. The experiment in a line: Induction of apoptosis in human Bel7402 cells assessed as late apoptotic cells at 10 uM after 72 hrs by Annexin V/propidium iodide staining based flow cytometric analysis (reference value: 3.6%). The series is classed as functional. The gist of the method: as §2

A word on the IC50: it is the point on the concentration scale where inhibition reaches its midpoint. A word on the GI50: it is the concentration giving 50% growth inhibition.

As to `COc1cc2c3c(c4ccc(O)cc4c2cc1OC)CN1CCCC[C@@H]1C3`, the cytotoxicity at 24 h, 0.3 µM in [1] stood at 50%. Besides, the half-maximal inhibitory concentration (IC50) with L02 stood at 2.7 nM. The Activity in the series with Bel-7402 [2] is reported as 50.3%; in the series on Bel-7402 [4], 2.11%; in the series with Bel-7402 [10], 5.07%; in the series on Bel-7402 [11], 3.11%. The inhibition result in the series on Bel-7402 [3] is “Active”. For the same molecule, the result with SMMC-7721, in the series on Bel-7402 [7], in the series with K562 and in the series on K562/Adr [9] was Active. The result in the series with K562/Adr [5] was inactive. In addition, the “Ratio IC50” value in series [6] and in [8] was 3 - 4 throughout.
Take `COc1cc2c3c(c4cc(OC)c(OC)cc4c2cc1OC)[C@H](O)[C@@H]1CCCN1C3`: the Activity in the series on Bel-7402 [12] was determined as 2.56%; in the series on Bel-7402 [16], 1.92%; in the series with Bel-7402 [19], 11.5%. Also, the viability at 1 µM in the series on Bel-7402 [13] was found to be 94.7%. The inhibition result with Bel-7402 [14] and with Bel-7402 [18] was “Active” throughout. Further, the result with Bel-7402 [15] was inactive. The GI50 in series [17] was found to be 30 nM.
